According to ChEMBL document CHEMBL1275556, “High prevalence of plasmid-mediated quinolone resistance genes qnr and aac(6')-Ib-cr in clinical isolates of Enterobacteriaceae from nine teaching hospitals in China” (2008):
Values after ≈ are worked out from the molar mass of the structure shown.

What was measured:
Citrobacter freundii [1] = assay: Antimicrobial activity against aac(6')-Ib-cr-positive Citrobacter freundii JS33T harboring qnrA gene by agar dilution method; assay type: functional
Procedure, shortened: (§1)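 MICs were determined by the CLSI agar dilution method (M7-A7) and interpreted against CLSI M100-S17 breakpoints.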

Citrobacter freundii [2] = assay: Antimicrobial activity against aac(6')-Ib-cr-positive Citrobacter freundii JN1T by agar dilution method; assay type: functional; procedure, shortened: as §1
Citrobacter freundii [3] = assay: Antimicrobial activity against aac(6')-Ib-cr-positive Citrobacter freundii JS33 harboring GyrA T83I mutant, wild-type ParC, GyrB, qnrA and qnrB genes by agar dilution method; assay type: functional; procedure, shortened: as §1
Klebsiella pneumoniae [4] = assay: Antimicrobial activity against aac(6')-Ib-cr-positive Klebsiella pneumoniae WH99 harboring wild-type GyrA, ParC, GyrB and qnrB genes by agar dilution method; assay type: functional
Procedure, shortened: (§2)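 MICs were determined on clinical isolates by CLSI agar dilution (M7-A7) and interpreted against CLSI M100-S17 breakpoints.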

Klebsiella pneumoniae [5] = assay: Antimicrobial activity against aac(6')-Ib-cr-positive Klebsiella pneumoniae GZ40 harboring GyrA S83I, ParC S80I mutant, wild-type GyrB and qnrB genes by agar dilution method; assay type: functional; procedure, shortened: as §1
Klebsiella pneumoniae [6] = assay: Antimicrobial activity against aac(6')-Ib-cr-negative Klebsiella pneumoniae SY22 harboring GyrA S83I, ParC S80I mutant, wild-type GyrB and qnrS genes by agar dilution method; assay type: functional; procedure, shortened: as §1
Citrobacter freundii [7] = assay: Antimicrobial activity against aac(6')-Ib-cr-positive Citrobacter freundii JN1 harboring GyrA T83I, ParC S80I mutant, wild-type GyrB and qnrA genes by agar dilution method; assay type: functional; procedure, shortened: as §1
Citrobacter freundii [8] = assay: Antimicrobial activity against aac(6')-Ib-cr-positive Citrobacter freundii PU55 harboring GyrA T83I, ParC S80I mutant, wild-type GyrB, qnrA genes by agar dilution method; assay type: functional; procedure, shortened: as §1
Citrobacter freundii [9] = assay: Antimicrobial activity against aac(6')-Ib-cr-positive Citrobacter freundii PU55T harboring wild-type GyrA, ParC, GyrB and qnrA genes by agar dilution method
Klebsiella pneumoniae [10] = assay: Antimicrobial activity against aac(6')-Ib-cr-positive Klebsiella pneumoniae JN41T harboring qnrB gene by agar dilution method; assay type: functional
Procedure, shortened: (§3)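 Transconjugants were made by conjugating a qnr/aac(6')-Ib-cr donor with azide-resistant E. coli J53. Selection used Trypticase soy agar with sodium azide 150 µg/ml and sulfamethoxazole 180 µg/ml. […] MICs were read by CLSI agar dilution (M7-A7) and interpreted per M100-S17.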

Klebsiella pneumoniae [11] = assay: Antimicrobial activity against aac(6')-Ib-cr-positive Klebsiella pneumoniae SY26T harboring wild-type GyrA, ParC, GyrB and qnrB genes by agar dilution method; assay type: functional
Procedure, shortened: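 Transconjugants were made by conjugating a qnr/aac(6')-Ib-cr donor with azide-resistant E. coli J53. MICs were read by CLSI agar dilution (M7-A7) and interpreted per M100-S17.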

Klebsiella pneumoniae [12] = assay: Antimicrobial activity against aac(6')-Ib-cr-positive Klebsiella pneumoniae SY26 harboring GyrA S83I, ParC S80I mutant, wild-type GyrB and qnrB genes by agar dilution method; assay type: functional; procedure, shortened: as §2
Klebsiella pneumoniae [13] = assay: Antimicrobial activity against aac(6')-Ib-cr-negative Klebsiella pneumoniae SY22T harboring qnrS gene by agar dilution method; assay type: functional; procedure, shortened: as §1
Klebsiella pneumoniae [14] = assay: Antimicrobial activity against aac(6')-Ib-cr-positive Klebsiella pneumoniae JN132T harboring qnrB gene by agar dilution method; assay type: functional; procedure, shortened: as §3
Citrobacter freundii [15] = assay: Antimicrobial activity against aac(6')-Ib-cr-positive Citrobacter freundii TJ15 harboring GyrA T83I, ParC S80I mutant, wild-type GyrB, qnrB genes by agar dilution method; assay type: functional; procedure, shortened: as §1
Klebsiella pneumoniae [16] = assay: Antimicrobial activity against aac(6')-Ib-cr-positive Klebsiella pneumoniae JN41 harboring GyrA S83I, ParC S80I mutant, wild-type GyrB and qnrB genes by agar dilution method; assay type: functional; procedure, shortened: as §2
Citrobacter freundii [17] = assay: Antimicrobial activity against aac(6')-Ib-cr-negative Citrobacter freundii JN64 harboring GyrA T83I, wild-type ParC, GyrB and qnrA genes by agar dilution method; assay type: functional; procedure, shortened: as §1
Klebsiella pneumoniae [18] = assay: Antimicrobial activity against aac(6')-Ib-cr-positive Klebsiella pneumoniae GZ40T harboring qnrB gene by agar dilution method
Klebsiella pneumoniae [19] = assay: Antimicrobial activity against aac(6')-Ib-cr-positive Klebsiella pneumoniae JN132 harboring GyrA S83I, ParC S80I mutant, wild-type GyrB and qnrB genes by agar dilution method; assay type: functional; procedure, shortened: as §2
Klebsiella pneumoniae [20] = assay: Antimicrobial activity against aac(6')-Ib-cr-positive Klebsiella pneumoniae WH99T harboring qnrB gene by agar dilution method; assay type: functional; procedure, shortened: as §3
Escherichia coli [21] = assay: Antimicrobial activity against aac(6')-Ib-cr-positive Escherichia coli FJ3T harboring wild-type GyrA, ParC, GyrB and qnrB genes by agar dilution method
Enterobacter cloacae [22] = assay: Antimicrobial activity against aac(6')-Ib-cr-negative Enterobacter cloacae WH42T harboring qnrA gene by agar dilution method; assay type: functional
Citrobacter freundii [23] = assay: Antimicrobial activity against aac(6')-Ib-cr-positive Citrobacter freundii TJ15T harboring wild-type GyrA, ParC, GyrB genes by agar dilution method; assay type: functional; procedure, shortened: as §1
Enterobacter cloacae [24] = assay: Antimicrobial activity against aac(6')-Ib-cr-negative Enterobacter cloacae SH39 harboring GyrA S83I, ParC S80I mutant, wild-type GyrB and qnrA genes by agar dilution method; assay type: functional
Citrobacter freundii [25] = assay: Antimicrobial activity against aac(6')-Ib-cr-negative Citrobacter freundii JN64T harboring qnrA gene by agar dilution method; assay type: functional; procedure, shortened: as §1
Enterobacter cloacae [26] = assay: Antimicrobial activity against aac(6')-Ib-cr-negative Enterobacter cloacae WH42 harboring wild-type GyrA, ParC, GyrB and qnrA genes by agar dilution method; assay type: functional
Enterobacter cloacae [27] = assay: Antimicrobial activity against aac(6')-Ib-cr-negative Enterobacter cloacae FJ67T harboring qnrS gene by agar dilution method; assay type: functional
Enterobacter cloacae [28] = assay: Antimicrobial activity against aac(6')-Ib-cr-positive Enterobacter cloacae FJ63T harboring qnrS gene by agar dilution method; assay type: functional
Enterobacter cloacae [29] = assay: Antimicrobial activity against aac(6')-Ib-cr-negative Enterobacter cloacae FJ61T harboring qnrS gene by agar dilution method; assay type: functional
Enterobacter cloacae [30] = assay: Antimicrobial activity against aac(6')-Ib-cr-negative Enterobacter cloacae FJ67 harboring […] and qnrS genes by agar dilution method; assay type: functional
Escherichia coli [31] = assay: Antimicrobial activity against aac(6')-Ib-cr-positive Escherichia coli FJ3 harboring GyrA S83L, ParC S80R mutant, wild-type GyrB and qnrB genes by agar dilution method; assay type: functional; procedure, shortened: as §1
Enterobacter cloacae [32] = assay: Antimicrobial activity against aac(6')-Ib-cr-negative Enterobacter cloacae GZ47 harboring qnrB and qnrS genes by agar dilution method; assay type: functional
Enterobacter cloacae [33] = assay: Antimicrobial activity against aac(6')-Ib-cr-negative Enterobacter cloacae GZ51T harboring qnrA gene by agar dilution method; assay type: functional
Enterobacter cloacae [34] = assay: Antimicrobial activity against aac(6')-Ib-cr-negative Enterobacter cloacae GZ47T harboring qnrB gene by agar dilution method; assay type: functional
Enterobacter cloacae [35] = assay: Antimicrobial activity against aac(6')-Ib-cr-negative Enterobacter cloacae GZ51 harboring qnrA gene by agar dilution method; assay type: functional
Enterobacter cloacae [36] = assay: Antimicrobial activity against aac(6')-Ib-cr-positive Enterobacter cloacae FJ63 harboring GyrA S83I, GyrA D87A, ParC S80I mutant, wild-type GyrB and qnrS genes by agar dilution method; assay type: functional
Escherichia coli [37] = assay: Antimicrobial activity against aac(6')-Ib-cr-negative Escherichia coli PU12 harboring GyrA S83L mutant, wild-type GyrB, ParC and qnrS genes by agar dilution method; assay type: functional; procedure, shortened: as §1
Enterobacter cloacae [38] = assay: Antimicrobial activity against aac(6')-Ib-cr-negative Enterobacter cloacae FJ61 harboring GyrA S83I, GyrA D87A, ParC S80I mutant, wild-type GyrB and qnrS genes by agar dilution method; assay type: functional
Enterobacter cloacae [39] = assay: Antimicrobial activity against aac(6')-Ib-cr-negative Enterobacter cloacae SH39T harboring qnrA gene by agar dilution method; assay type: functional
Escherichia coli [40] = assay: Antimicrobial activity against aac(6')-Ib-cr-negative Escherichia coli PU12T harboring wild-type GyrA, GyrB, ParC and qnrS genes by agar dilution method; assay type: functional; procedure, shortened: as §1

Compound | MIC (Citrobacter freundii [1]) | MIC (Citrobacter freundii [2]) | MIC (Citrobacter freundii [3]) | MIC (Klebsiella pneumoniae [4]) | MIC (Klebsiella pneumoniae [5]) | MIC (Klebsiella pneumoniae [6]) | MIC (Citrobacter freundii [7]) | MIC (Citrobacter freundii [8]) | MIC (Citrobacter freundii [9]) | MIC (Klebsiella pneumoniae [10]) | MIC (Klebsiella pneumoniae [11]) | MIC (Klebsiella pneumoniae [12]) | MIC (Klebsiella pneumoniae [13]) | MIC (Klebsiella pneumoniae [14]) | MIC (Citrobacter freundii [15]) | MIC (Klebsiella pneumoniae [16]) | MIC (Citrobacter freundii [17]) | MIC (Klebsiella pneumoniae [18]) | MIC (Klebsiella pneumoniae [19]) | MIC (Klebsiella pneumoniae [20]) | other results
O=C(O)c1cn(C2CC2)c2cc(N3CCNCC3)c(F)cc2c1=O [CIPROFLOXACIN] | 0.5 µg/mL (≈ 1.51 µM) | 1 µg/mL (≈ 3.02 µM) | 4 µg/mL (≈ 12.1 µM) | 2 µg/mL (≈ 6.04 µM) | > 32 µg/mL | > 32 µg/mL | > 32 µg/mL | > 32 µg/mL | 1 µg/mL (≈ 3.02 µM) | 0.5 µg/mL (≈ 1.51 µM) | 0.5 µg/mL (≈ 1.51 µM) | > 32 µg/mL | 0.5 µg/mL (≈ 1.51 µM) | 1 µg/mL (≈ 3.02 µM) | 16 µg/mL (≈ 48.3 µM) | > 32 µg/mL | 8 µg/mL (≈ 24.1 µM) | 1 µg/mL (≈ 3.02 µM) | > 32 µg/mL | 1 µg/mL (≈ 3.02 µM) | –
C[C@H]1COc2c(N3CCN(C)CC3)c(F)cc3c(=O)c(C(=O)O)cn1c23.C[C@H]1COc2c(N3CCN(C)CC3)c(F)cc3c(=O)c(C(=O)O)cn1c23.O [LEVOFLOXACIN] | 0.25 µg/mL | 0.25 µg/mL | 2 µg/mL | – | > 32 µg/mL | > 32 µg/mL | 16 µg/mL | 32 µg/mL | 0.25 µg/mL | 0.25 µg/mL | 0.25 µg/mL | 32 µg/mL | – | 0.25 µg/mL | 4 µg/mL | > 32 µg/mL | 8 µg/mL | 0.25 µg/mL | 8 µg/mL | 0.25 µg/mL | MIC (Escherichia coli [21]): 0.25 µg/mL; MIC (Enterobacter cloacae [22]): 0.25 µg/mL; MIC (Citrobacter freundii [23]): 0.5 µg/mL; MIC (Enterobacter cloacae [24]): 32 µg/mL; MIC (Citrobacter freundii [25]): 0.5 µg/mL; MIC (Enterobacter cloacae [26]): 2 µg/mL; MIC (Enterobacter cloacae [27]): 1 µg/mL; MIC (Enterobacter cloacae [28]): 0.5 µg/mL; MIC (Enterobacter cloacae [29]): 0.5 µg/mL; MIC (Enterobacter cloacae [30]): 8 µg/mL; MIC (Escherichia coli [31]): 4 µg/mL; MIC (Enterobacter cloacae [32]): 2 µg/mL; MIC (Enterobacter cloacae [33]): 0.25 µg/mL; MIC (Enterobacter cloacae [34]): 0.25 µg/mL; MIC (Enterobacter cloacae [35]): 0.5 µg/mL; MIC (Enterobacter cloacae [36]): > 32 µg/mL; MIC (Escherichia coli [37]): 4 µg/mL; MIC (Enterobacter cloacae [38]): > 32 µg/mL; MIC (Enterobacter cloacae [39]): 0.5 µg/mL
GENTAMICIN | 16 µg/mL | 1 µg/mL | 64 µg/mL | 128 µg/mL | 1 µg/mL | 128 µg/mL | 1 µg/mL | 1 µg/mL | – | 1 µg/mL | > 256 µg/mL | > 256 µg/mL | 32 µg/mL | > 256 µg/mL | 256 µg/mL | 1 µg/mL | > 256 µg/mL | – | > 256 µg/mL | 128 µg/mL | MIC (Enterobacter cloacae [22]): 8 µg/mL; MIC (Citrobacter freundii [23]): 1 µg/mL; MIC (Enterobacter cloacae [24]): 8 µg/mL; MIC (Citrobacter freundii [25]): > 256 µg/mL; MIC (Enterobacter cloacae [26]): 16 µg/mL; MIC (Enterobacter cloacae [27]): 1 µg/mL; MIC (Enterobacter cloacae [28]): > 256 µg/mL; MIC (Enterobacter cloacae [29]): 1 µg/mL; MIC (Enterobacter cloacae [30]): 2 µg/mL; MIC (Escherichia coli [31]): 128 µg/mL; MIC (Enterobacter cloacae [32]): 256 µg/mL; MIC (Enterobacter cloacae [33]): > 256 µg/mL; MIC (Enterobacter cloacae [34]): 128 µg/mL; MIC (Enterobacter cloacae [35]): > 256 µg/mL; MIC (Enterobacter cloacae [36]): > 256 µg/mL; MIC (Escherichia coli [37]): 2 µg/mL; MIC (Enterobacter cloacae [38]): 128 µg/mL; MIC (Escherichia coli [40]): 1 µg/mL; MIC (Enterobacter cloacae [39]): 4 µg/mL
